# Source: ChEMBL document CHEMBL2413060, “Synthesis, biological evaluation and molecular docking studies of some pyrimidine derivatives” (2013)
# Tests used:
# Format in all cases: functional
# [1] = tested on: Candida albicans; assay: Antifungal activity against Candida albicans ATCC 2091 after 48 hrs by two-fold serial dilution method relative to clotrimazole
# [2] = tested on: Candida albicans; assay: Antifungal activity against Candida albicans ATCC 2091 after 48 hrs by two-fold serial dilution method; settings: ATCC 2091, 48 h
# Summary of the method: (§1)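 Two-fold serial broth dilution in sterile nutrient broth at 500, 250, 125, 62.5, 31.25, 15.63, 7.82 and 3.91 µg/ml, with dimethylformamide ≤2.5%. Organisms were pre-grown 24 h in broth, and 0.1 ml inoculum was added per 5 ml tube. Tubes were incubated at 37°C, 24 h for bacteria and 48 h for fungi. MIC was taken as the lowest concentration giving no turbidity.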
# [3] = tested on: Pseudomonas aeruginosa; assay: Antibacterial activity against Pseudomonas aeruginosa ATCC 9027 after 24 hrs by two-fold serial dilution method; settings: ATCC 9027, 24 h; summary of the method: as §1
# [4] = tested on: Candida albicans; assay: Antifungal activity against Candida albicans ATCC 2091 assessed as diameter of inhibition zone at 1 mg/ml after 48 hrs by cup diffusion method (reference value: 22 mm); settings: ATCC 2091, 48 h, read-out: DIZ
# [5] = tested on: Pseudomonas aeruginosa; assay: Antibacterial activity against Pseudomonas aeruginosa ATCC 9027 assessed as diameter of inhibition zone at 1 mg/ml after 24 hrs by cup diffusion method (reference value: 16 mm); settings: ATCC 9027, 24 h, read-out: DIZ
# [6] = tested on: Staphylococcus aureus; assay: Antibacterial activity against Staphylococcus aureus ATCC 6538P assessed as diameter of inhibition zone at 1 mg/ml after 24 hrs by cup diffusion method (reference value: 15 mm); settings: read-out: DIZ
# [7] = tested on: Shigella flexneri; assay: Antibacterial activity against Shigella flexneri ATCC 15391 assessed as diameter of inhibition zone at 1 mg/ml after 24 hrs by cup diffusion method (reference value: 17 mm); settings: ATCC 15391, 24 h, read-out: DIZ
# [8] = tested on: HOP-92; assay: Cytotoxicity against human HOP92 cells assessed as growth inhibition at 10 uM; settings: read-out: GI
# [9] = tested on: Shigella flexneri; assay: Antibacterial activity against Shigella flexneri ATCC 15391 after 24 hrs by two-fold serial dilution method; settings: ATCC 15391, 24 h; summary of the method: as §1
# [10] = tested on: Shigella flexneri; assay: Antibacterial activity against Shigella flexneri ATCC 15391 after 24 hrs by two-fold serial dilution method relative to ofloxacin
# [11] = tested on: Staphylococcus aureus; assay: Antibacterial activity against Staphylococcus aureus ATCC 6538P after 24 hrs by two-fold serial dilution method; summary of the method: as §1
# [12] = tested on: Pseudomonas aeruginosa; assay: Antibacterial activity against Pseudomonas aeruginosa ATCC 9027 after 24 hrs by two-fold serial dilution method relative to ofloxacin
# [13] = tested on: HOP-62; assay: Cytotoxicity against human HOP62 cells assessed as growth inhibition at 10 uM; settings: read-out: GI
# [14] = tested on: HCC 2998; assay: Cytotoxicity against human HCC2998 cells assessed as growth inhibition at 10 uM; settings: read-out: GI
SMILES,MIC [2] [µg/mL],MIC [3] [µg/mL],MIC [9] [µg/mL],MIC [11] [µg/mL],Activity [1] [%],zone of inhibition at 1000 µg/mL [4] [mm],zone of inhibition at 1000 µg/mL [5] [mm],zone of inhibition at 1000 µg/mL [6] [mm],zone of inhibition at 1000 µg/mL [7] [mm],inhibition of growth at 10 µM [8] [%],Activity [10] [%],Activity [12] [%],inhibition of growth at 10 µM [13] [%],inhibition of growth at 10 µM [14] [%]
Cn1c(-n2[nH]c3c(c2=O)C(=O)CC(=O)O3)nc(-c2ccco2)c(C#N)c1=O,–,–,–,–,–,22,16,15,17,–,–,–,–,–
Cn1c(=O)c(C#N)c(-c2ccccc2)n2c(CC#N)nnc12,–,–,–,–,–,22,17,15,19,–,–,–,–,–
N#Cc1c(Cl)nc(SCC2CO2)nc1-c1ccco1 (configuration not stated),–,–,–,–,–,22,17,15,18,–,–,–,–,–
N#Cc1c(-c2ccco2)nc(SCC2CO2)nc1N1CCOCC1 (configuration not stated),–,–,–,–,–,22,16,15,17,–,–,–,–,–
N#Cc1c(-c2ccccc2)nc(SCC2CO2)[nH]c1=O (configuration not stated),–,–,125,–,–,22,16,15,22,41.5,–,–,–,–
N#Cc1c(-c2ccc([N+](=O)[O-])cc2)nc(SCC2CO2)[nH]c1=O (configuration not stated),–,–,–,–,–,22,17,15,17,–,–,–,–,–
N#Cc1c(-c2ccccc2)nc(SCC(O)CN2CCOCC2)[nH]c1=O (configuration not stated),–,–,–,–,–,22,16,15,18,–,–,–,–,–
N#Cc1c(-c2ccco2)nc(SCC(O)CN2CCOCC2)[nH]c1=O (configuration not stated),–,–,–,–,–,22,16,15,18,–,–,–,–,–
N#Cc1c(Cl)nc(=S)[nH]c1-c1ccc([N+](=O)[O-])cc1,–,–,–,–,–,22,16,15,17,–,–,–,–,–
N#Cc1c(Cl)nc(=S)[nH]c1-c1ccco1,–,62.5,–,–,–,22,18,15,17,–,–,–,49.6,–
N#Cc1c(N2CCOCC2)nc(=S)[nH]c1-c1ccc([N+](=O)[O-])cc1,–,–,–,–,–,22,16,15,18,–,–,–,–,–
N#Cc1c(N2CCCCC2)nc(=S)[nH]c1-c1ccco1,–,–,–,125,–,22,16,18,17,–,–,–,–,–
N#Cc1c(N2CCN(Cc3ccccc3)CC2)nc(=S)[nH]c1-c1ccc([N+](=O)[O-])cc1,–,–,–,–,–,22,16,15,17,–,–,–,–,71.8
Cn1c(N2CCN(Cc3ccccc3)CC2)nc(-c2ccco2)c(C#N)c1=O,–,–,–,–,–,22,17,15,17,–,–,–,–,–
Cn1c(-n2[nH]c3c(c2=O)C(=O)CC(=O)O3)nc(-c2ccccc2)c(C#N)c1=O,–,125,–,–,–,22,19,15,17,–,–,–,–,–

# Further lines, with some results ahead:
MIC [2] [µg/mL],MIC [3] [µg/mL],MIC [9] [µg/mL],MIC [11] [µg/mL],SMILES,Activity [1] [%],zone of inhibition at 1000 µg/mL [4] [mm],zone of inhibition at 1000 µg/mL [5] [mm],zone of inhibition at 1000 µg/mL [6] [mm],zone of inhibition at 1000 µg/mL [7] [mm],inhibition of growth at 10 µM [8] [%],Activity [10] [%],Activity [12] [%],inhibition of growth at 10 µM [13] [%],inhibition of growth at 10 µM [14] [%]
125,125,–,–,CCOC(=O)CC(=N)N(NC(=O)CC#N)c1nc(-c2ccccc2)c(C#N)c(=O)n1C,60,–,–,–,–,–,–,–,–,–
125,125,–,–,N#Cc1c(-c2ccco2)nc(SCC(O)CN2CCOCC2)nc1N1CCOCC1 (configuration not stated),60,25,18,15,17,–,–,–,–,–
125,125,125,125,N#Cc1c(-c2ccco2)nc(SCC2CO2)[nH]c1=O (configuration not stated),62,25,18,18,24,–,60,50,–,–
–,125,125,–,N#Cc1c(Cl)nc(=S)[nH]c1-c1ccccc1,–,22,18,15,22,48.5,–,–,47.4,–
–,–,125,–,N#Cc1c(N2CCCCC2)nc(=S)[nH]c1-c1ccc([N+](=O)[O-])cc1,–,22,17,15,23,–,60,60,–,–
–,125,125,–,N#Cc1c(N2CCN(Cc3ccccc3)CC2)nc(=S)[nH]c1-c1ccccc1,–,22,18,15,20,–,60,60,–,–
125,125,–,3.91,N#Cc1c(N2CCN(Cc3ccccc3)CC2)nc(=S)[nH]c1-c1ccco1,75,29,20,18,17,–,–,–,–,–
–,–,125,–,COc1ccc(NC(=O)CSc2nc(-c3ccccc3)c(C#N)c(=O)[nH]2)cc1,–,22,16,15,20,–,60,–,–,–
–,–,125,–,COc1ccc(NC(=O)CSc2nc(-c3ccco3)c(C#N)c(=O)[nH]2)cc1,–,23,16,15,20,–,60,–,–,–
–,–,–,3.91,CC1(C)S[C@@H]2[C@H](NC(=O)[C@H](N)c3ccccc3)C(=O)N2[C@H]1C(=O)O [AMPICILLIN],–,–,16,41,22,–,–,–,–,–
12.5,–,–,–,Clc1ccccc1C(c1ccccc1)(c1ccccc1)n1ccnc1 [CLOTRIMAZOLE],–,40,–,–,–,–,–,–,–,–
–,1.95,7.81,–,CC1COc2c(N3CCN(C)CC3)c(F)cc3c(=O)c(C(=O)O)cn1c23 (configuration not stated) [OFLOXACIN],–,–,43,43,32,–,–,–,–,–
